Laboratory results reported in ChEMBL document CHEMBL3228034, “Cardenolide analogues. 9. Synthesis and biological activity of 17beta-carbomethoxyethylene and 17beta-cyanoethylene 14alpha-H steroids” (J Med Chem, 1979).
Calls of active or inactive are those of the source.

What was measured:
Cavia porcellus [1] = organism: Cavia porcellus; assay: Induction of positive inotropic activity in guinea pig atrium assessed as atrial contractility up to 10^-4 M; assay type: functional, tissue-based; settings: Cardiac atrium
In short: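 Left auricle from guinea pig in Krebs-Henseleit solution, 32 °C, gassed with O2 containing 5% CO2, resting tension about 1 g. Paced by rectangular pulses (10 ms, 100/min) at 20% above threshold voltage. Change in isometric contraction calculated relative to control atria.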

Cavia porcellus [2] = organism: Cavia porcellus; assay: Inhibition of Na+/K+ ATPase-mediated phosphohydrolase activity in guinea pig myocardium up to 10^-4 M after 30 mins; assay type: tissue-based
In short: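 Crude membrane preparation from guinea pig myocardium, holding both (Na+,K+)ATPase and Mg2+-ATPase. Incubated 37 °C, 30 min; substrate consumption under 15% without drug. Activity measured as inorganic phosphate liberated per mg protein per hour. Na+,K+ component taken as total minus Mg2+-ATPase activity, the latter measured without Na+ and K+. Drug range 10^-8–10^-4 M, duplicates.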

| Structure (SMILES) | inhibition (Cavia porcellus [2]) | Activity (Cavia porcellus [1]) |
| --- | --- | --- |
| C[C@]12CC[C@H]3[C@@H](CCC4=C[C@@H](O)CC[C@@]43C)[C@@H]1CC[C@@H]2/C=C\C#N | inactive | inactive |
| COC(=O)/C=C/[C@H]1CC[C@H]2[C@@H]3CC[C@@H]4C[C@H](O)CC[C@]4(C)[C@H]3CC[C@]12C | inactive | inactive |
| COC(=O)/C=C/[C@H]1CC[C@H]2[C@@H]3CCC4=C[C@@H](O)CC[C@]4(C)[C@H]3CC[C@]12C | inactive | inactive |
| COC(=O)/C=C/[C@H]1CC[C@H]2[C@@H]3CC[C@@H]4C[C@@H](O)CC[C@]4(C)[C@H]3CC[C@]12C | inactive | inactive |
| C[C@]12CC[C@H]3[C@@H](CCC4=C[C@@H](O)CC[C@@]43C)[C@@H]1CC[C@@H]2/C=C/C#N | inactive | inactive |

Further lines, with some results ahead:

| inhibition (Cavia porcellus [2]) | Structure (SMILES) | Activity (Cavia porcellus [1]) |
| --- | --- | --- |
| inactive | C[C@]12CC[C@H](O)C[C@@H]1CC[C@@H]1[C@@H]2CC[C@]2(C)[C@@H](/C=C\C#N)CC[C@@H]12 | inactive |
| inactive | C[C@]12CC[C@H](O)C[C@H]1CC[C@@H]1[C@@H]2CC[C@]2(C)[C@@H](/C=C/C#N)CC[C@@H]12 | inactive |
| inactive | C[C@]12CC[C@@H](O)C[C@H]1CC[C@@H]1[C@@H]2CC[C@]2(C)[C@@H](/C=C/C#N)CC[C@@H]12 | inactive |
| inactive | C[C@]12CC[C@@H](O)C[C@H]1CC[C@@H]1[C@@H]2CC[C@]2(C)[C@@H](/C=C\C#N)CC[C@@H]12 | inactive |
| inactive | C[C@]12CC[C@H](O)C[C@@H]1CC[C@@H]1[C@@H]2CC[C@]2(C)[C@@H](/C=C/C#N)CC[C@@H]12 | inactive |
| inactive | C[C@]12CC[C@H](O)C[C@H]1CC[C@@H]1[C@@H]2CC[C@]2(C)[C@@H](/C=C\C#N)CC[C@@H]12 | inactive |
| inactive | COC(=O)/C=C/[C@H]1CC[C@H]2[C@@H]3CC[C@H]4C[C@@H](O)CC[C@]4(C)[C@H]3CC[C@]12C | inactive |
